Results reported in ChEMBL document CHEMBL1129498, “Azole endothelin antagonists. 2. Structure-activity studies” (J Med Chem, 1996).

Assays:
[1] = target: T1, Endothelin receptor type B (Sus scrofa, UniProt P35463); assay: Inhibitory activity was evaluated against ET- B Binding to Endothelin B receptor from porcine cerebellar membranes
T1 sequence (P35463 whole entry): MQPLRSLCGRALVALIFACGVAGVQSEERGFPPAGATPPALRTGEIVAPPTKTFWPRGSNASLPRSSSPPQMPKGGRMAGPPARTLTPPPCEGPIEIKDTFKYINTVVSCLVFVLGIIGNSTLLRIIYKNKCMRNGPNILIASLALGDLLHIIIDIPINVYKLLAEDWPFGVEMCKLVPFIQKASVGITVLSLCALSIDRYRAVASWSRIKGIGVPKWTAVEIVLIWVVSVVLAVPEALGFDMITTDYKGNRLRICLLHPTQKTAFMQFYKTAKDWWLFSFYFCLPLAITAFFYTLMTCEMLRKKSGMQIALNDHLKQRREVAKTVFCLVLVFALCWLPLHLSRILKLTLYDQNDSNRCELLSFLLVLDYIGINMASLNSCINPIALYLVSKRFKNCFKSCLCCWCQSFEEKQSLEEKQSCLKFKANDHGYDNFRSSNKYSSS

MMQ = assay: Inhibitory activity was evaluated by measuring the PI hydrolysis in MMQ cell line; assay type: functional, cell-based, Rattus norvegicus; conditions: Rattus norvegicus, MMQ
Procedure, shortened: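 MMQ cells (0.4 × 10⁶ cells/mL) labeled 16 h with 10 µCi/mL [³H]myoinositol in RPMI, PBS-washed, then held 60 min in buffer A with protease inhibitors and 10 mM LiCl. Compound pre-incubated 5 min, then 1 nM ET-1 challenge for 30 min at 37 °C, stopped with chloroform-methanol. Total inositol phosphates extracted and taken from the aqueous phase by AG1-X8 anion-exchange batch chromatography.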

Endothelin-1 receptor = target: T2, Endothelin-1 receptor (Rattus norvegicus, UniProt P26684); assay: Inhibitory activity was evaluated against ET- A Binding to Endothelin A receptor in MMQ cell homogenates; assay type: cell-free
T2 sequence (P26684 whole entry): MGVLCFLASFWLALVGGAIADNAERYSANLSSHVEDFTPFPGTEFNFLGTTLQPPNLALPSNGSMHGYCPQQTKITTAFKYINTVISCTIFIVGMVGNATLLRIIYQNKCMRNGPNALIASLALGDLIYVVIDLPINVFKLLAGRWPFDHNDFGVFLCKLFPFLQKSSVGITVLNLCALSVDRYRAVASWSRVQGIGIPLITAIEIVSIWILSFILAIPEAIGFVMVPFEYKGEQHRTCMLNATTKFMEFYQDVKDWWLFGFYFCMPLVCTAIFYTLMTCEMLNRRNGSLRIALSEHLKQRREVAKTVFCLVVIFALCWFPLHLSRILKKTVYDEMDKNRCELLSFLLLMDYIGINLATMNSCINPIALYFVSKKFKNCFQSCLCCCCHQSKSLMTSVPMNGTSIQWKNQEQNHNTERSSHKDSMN

| SMILES | IC50 [1] | IC50 (MMQ) | IC50 (Endothelin-1 receptor) |
| --- | --- | --- | --- |
| Cc1[nH]c([C@@H](Cc2c[nH]c3ccccc23)NC(=O)[C@H](CC(C)C)NC(=O)N2CCCCCC2)nc1C(=O)O | > 100 µM | 0.78 µM | – |
| Cc1oc([C@@H](Cc2c[nH]c3ccccc23)NC(=O)[C@H](CC(C)C)NC(=O)NCc2ccccc2)nc1C(=O)O | 96 µM | – | 8.7 µM |
| Cc1[nH]c([C@@H](Cc2cn(C)c3ccccc23)NC(=O)[C@H](CC(C)C)NC(=O)NC2CCC(O)CC2)nc1C(=O)O (stereo partly drawn) | > 100 µM | – | 0.11 µM |
| CCn1cc(C[C@@H](NC(=O)[C@H](CC(C)C)NC(=O)NC2CCCCC2)c2nc(C(=O)O)c(C)o2)c2ccccc21 | > 100 µM | – | – |
| Cc1[nH]c([C@@H](Cc2cn(C)c3ccccc23)NC(=O)[C@H](CC(C)C)NC(=O)NC2CCC(C)CC2)nc1C(=O)O (stereo partly drawn) | 80 µM | – | 0.141 µM |
| Cc1[nH]c([C@@H](Cc2cn(C)c3ccccc23)NC(=O)[C@H](CC(C)C)NC(=O)NC2CCCCC2)nc1C(=O)O | 34 µM | 0.0041 µM | 0.011 µM |
| Cc1oc([C@@H](Cc2cn(C)c3ccccc23)NC(=O)[C@H](CC(C)C)NC(=O)NC2CCC(O)CC2)nc1C(=O)O (stereo partly drawn) | > 100 µM | – | 2.52 µM |
| Cc1oc([C@@H](Cc2cn(C)c3ccccc23)NC(=O)[C@H](CC(C)C)NC(=O)N2CCCCCC2)nc1C(=O)O | > 100 µM | – | 0.62 µM |
| CCn1cc(C[C@@H](NC(=O)[C@H](CC(C)C)NC(=O)NC2CCCCC2)c2nc(C(=O)O)c(C)[nH]2)c2ccccc21 | 55 µM | – | 0.73 µM |
| COC(=O)C1(NC(=O)N[C@@H](CC(C)C)C(=O)N[C@H](Cc2cn(C)c3ccccc23)c2nc(C(=O)O)c(C)o2)CCCCC1 | > 90 µM | – | 0.12 µM |
| Cc1oc([C@@H](Cc2cn(C)c3ccccc23)NC(=O)[C@H](CC(C)C)NC(=O)NC23CC4CC(CC(C4)C2)C3)nc1C(=O)O | 19 µM | – | 0.9 µM |
| Cc1oc([C@@H](Cc2c[nH]c3ccccc23)NC(=O)[C@H](CC(C)C)NC(=O)N2CCCCCC2)nc1C(=O)NCC(=O)O | > 100 µM | – | 1.9 µM |
| Cc1oc([C@@H](Cc2c[nH]c3ccccc23)NC(=O)[C@H](CC(C)C)NC(=O)N2CCCCCC2)nc1CC(=O)O | > 100 µM | – | 9.6 µM |
| Cc1[nH]c([C@@H](Cc2c[nH]c3ccccc23)NC(=O)[C@H](CC(C)C)NS(=O)(=O)N2CCCCCC2)nc1C(=O)O | > 100 µM | – | > 100 µM |
| CCN(CC)C(=O)N[C@@H](CC(C)C)C(=O)N[C@H](Cc1c[nH]c2ccccc12)c1nc(C(=O)O)c(C)[nH]1 | > 100 µM | – | 1 µM |
| Cc1oc([C@@H](Cc2cn(C)c3ccccc23)NC(=O)[C@H](CC(C)C)NC(=O)NC2CCCC2)nc1C(=O)O | 99 µM | – | 0.3 µM |
| Cc1oc([C@@H](Cc2cn(C)c3ccccc23)NC(=O)[C@H](CC(C)C)NC(=O)N2CCc3ccccc32)nc1C(=O)O | 34 µM | 0.0036 µM | 0.0059 µM |
| CNC(=O)c1nc([C@@H](Cc2c[nH]c3ccccc23)NC(=O)[C@H](CC(C)C)NC(=O)N2CCCCCC2)oc1C | 65 µM | – | 3 µM |
| Cc1[nH]c([C@@H](Cc2c[nH]c3ccccc23)NC(=O)[C@H](CC(C)C)NC(=O)NC2CCCCC2)nc1C(=O)O | > 100 µM | – | 0.075 µM |
| Cc1oc([C@@H](Cc2cn(C)c3ccccc23)NC(=O)[C@H](CC(C)C)NC(=O)NC2CCCCC2C)nc1C(=O)O (stereo partly drawn) | > 100 µM | – | 0.65 µM |
| Cc1[nH]c([C@@H](Cc2cn(C)c3ccccc23)NC(=O)[C@H](CC(C)C)NC(=O)N2CCCCCC2)nc1C(=O)O | > 100 µM | – | – |
| Cc1oc([C@@H](Cc2cn(C)c3ccccc23)NC(=O)[C@H](CC(C)C)NC(=O)NC2CCC(C)CC2)nc1C(=O)O (stereo partly drawn) | > 100 µM | – | – |
| Cc1oc([C@@H](Cc2cn(C)c3ccccc23)NC(=O)[C@H](CC(C)C)NC(=O)NC2C3CC4CC(C3)CC2C4)nc1C(=O)O (stereo partly drawn) | 26 µM | – | 0.44 µM |
| Cc1oc([C@@H](Cc2cn(C)c3ccccc23)NC(=O)[C@H](CC(C)C)NC(=O)n2ccc3ccccc32)nc1C(=O)O | 12 µM | – | 0.058 µM |
| Cc1c(C(=O)O)nc([C@@H](Cc2c[nH]c3ccccc23)NC(=O)[C@H](CC(C)C)NC(=O)N2CCCCCC2)n1C | > 100 µM | – | – |
